Reference: the M2OR odorant receptor database

Tests used:
Conditions in all cases: stereoisomer not certain
OR52E1 (Homo sapiens) = OR52E1 (Homo sapiens) (UniProt Q8NGJ3)
In short: (§1)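 Whether a receptor–molecule pair is responsive (active) rests on the original authors' judgment that its measured signal was statistically different from baseline. Pairs without that judgment are non-responsive (inactive). Sources used varied assay methods, commonly transient luciferase assays in mammalian cell lines.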

OR52E2 (Homo sapiens) = OR52E2 (Homo sapiens) (UniProt Q8NGJ4)
In short: as §1

OR52E4 (Homo sapiens) = OR52E4 (Homo sapiens) (UniProt Q8NGH9)
In short: as §1

OR52E5 (Homo sapiens) = OR52E5 (Homo sapiens) (UniProt Q8NH55)
In short: as §1

OR52E6 (Homo sapiens) = OR52E6 (Homo sapiens) (UniProt Q96RD3)
In short: as §1

OR52I1 (Homo sapiens) = OR52I1 (Homo sapiens) (UniProt Q8NGK6)
In short: as §1

OR52I2 (Homo sapiens) = OR52I2 (Homo sapiens) (UniProt Q8NH67)
In short: as §1

OR52J3 (Homo sapiens) = OR52J3 (Homo sapiens) (UniProt Q8NH60)
In short: as §1

OR52K1 (Homo sapiens) = OR52K1 (Homo sapiens) (UniProt Q8NGK4)
In short: as §1

OR52K2 (Homo sapiens) = OR52K2 (Homo sapiens) (UniProt Q8NGK3)
In short: as §1

OR52L1 (Homo sapiens) [1] = molecular target: OR52L1 (Homo sapiens) (UniProt Q8NGH7)
In short: as §1

OR52M1 (Homo sapiens) = OR52M1 (Homo sapiens) (UniProt Q8NGK5)
In short: as §1

OR52N1 (Homo sapiens) = OR52N1 (Homo sapiens) (UniProt Q8NH53)
In short: as §1

OR52N2 (Homo sapiens) = OR52N2 (Homo sapiens) (UniProt Q8NGI0)
In short: as §1

OR52N4 (Homo sapiens) = OR52N4 (Homo sapiens) (UniProt Q8NGI2)
In short: as §1

OR52N5 (Homo sapiens) = OR52N5 (Homo sapiens) (UniProt Q8NH56)
In short: as §1

OR52R1 (Homo sapiens) = OR52R1 (Homo sapiens) (UniProt Q8NGF1)
In short: as §1

OR52W1 (Homo sapiens) = OR52W1 (Homo sapiens) (UniProt Q6IF63)
In short: as §1

OR52L1 (Homo sapiens) [2] = molecular target: OR52L1 (Homo sapiens) (UniProt Q8NGH7); remark: listed apart in the source
In short: as §1

Measured: odorant receptor agonist call

OR52N4 (Homo sapiens), sequence (Q8NGI2 whole entry): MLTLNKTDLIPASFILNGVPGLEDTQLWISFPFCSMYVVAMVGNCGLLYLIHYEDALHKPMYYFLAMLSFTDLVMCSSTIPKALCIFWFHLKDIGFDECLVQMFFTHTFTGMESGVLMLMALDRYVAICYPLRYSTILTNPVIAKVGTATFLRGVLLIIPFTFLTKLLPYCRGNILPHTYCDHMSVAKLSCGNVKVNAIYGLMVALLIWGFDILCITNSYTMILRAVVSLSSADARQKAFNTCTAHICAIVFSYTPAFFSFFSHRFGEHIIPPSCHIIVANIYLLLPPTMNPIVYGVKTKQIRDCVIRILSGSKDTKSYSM
OR52J3 (Homo sapiens), sequence (Q8NH60 whole entry): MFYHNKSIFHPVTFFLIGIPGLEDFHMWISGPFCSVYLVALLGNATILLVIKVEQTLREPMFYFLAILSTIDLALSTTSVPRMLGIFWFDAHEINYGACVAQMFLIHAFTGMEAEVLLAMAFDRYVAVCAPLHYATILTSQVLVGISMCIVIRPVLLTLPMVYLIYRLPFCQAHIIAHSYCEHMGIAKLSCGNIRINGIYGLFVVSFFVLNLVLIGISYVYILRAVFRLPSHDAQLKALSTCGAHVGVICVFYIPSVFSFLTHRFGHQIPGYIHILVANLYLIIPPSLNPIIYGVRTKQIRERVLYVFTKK
OR52E4 (Homo sapiens), sequence (Q8NGH9 whole entry): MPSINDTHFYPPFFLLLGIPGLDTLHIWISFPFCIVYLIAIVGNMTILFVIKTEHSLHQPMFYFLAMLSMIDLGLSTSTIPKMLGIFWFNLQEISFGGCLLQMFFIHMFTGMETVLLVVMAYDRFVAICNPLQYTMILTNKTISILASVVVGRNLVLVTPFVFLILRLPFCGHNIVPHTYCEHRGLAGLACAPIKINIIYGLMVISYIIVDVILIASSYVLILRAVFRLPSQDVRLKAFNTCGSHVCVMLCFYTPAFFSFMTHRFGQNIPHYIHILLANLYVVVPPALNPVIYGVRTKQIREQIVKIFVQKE
OR52R1 (Homo sapiens), sequence (Q8NGF1 whole entry): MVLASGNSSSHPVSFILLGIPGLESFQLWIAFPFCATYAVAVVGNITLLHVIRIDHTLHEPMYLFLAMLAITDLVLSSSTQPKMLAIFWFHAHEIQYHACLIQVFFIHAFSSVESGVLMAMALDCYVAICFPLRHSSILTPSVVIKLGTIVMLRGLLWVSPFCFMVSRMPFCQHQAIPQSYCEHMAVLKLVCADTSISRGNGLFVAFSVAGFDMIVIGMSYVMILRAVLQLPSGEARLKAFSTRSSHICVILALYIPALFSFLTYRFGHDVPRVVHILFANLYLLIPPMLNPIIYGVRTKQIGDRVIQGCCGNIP
OR52I1 (Homo sapiens), sequence (Q8NGK6 whole entry): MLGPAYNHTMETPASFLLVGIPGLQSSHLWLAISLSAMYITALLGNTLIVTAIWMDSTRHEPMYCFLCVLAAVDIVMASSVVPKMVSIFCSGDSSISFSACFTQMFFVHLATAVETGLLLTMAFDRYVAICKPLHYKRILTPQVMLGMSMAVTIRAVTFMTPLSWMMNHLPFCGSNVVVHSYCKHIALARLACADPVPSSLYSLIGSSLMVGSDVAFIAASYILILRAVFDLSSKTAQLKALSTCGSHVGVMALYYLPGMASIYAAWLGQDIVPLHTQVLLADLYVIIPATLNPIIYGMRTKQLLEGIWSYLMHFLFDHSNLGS
OR52K2 (Homo sapiens), sequence (Q8NGK3 whole entry): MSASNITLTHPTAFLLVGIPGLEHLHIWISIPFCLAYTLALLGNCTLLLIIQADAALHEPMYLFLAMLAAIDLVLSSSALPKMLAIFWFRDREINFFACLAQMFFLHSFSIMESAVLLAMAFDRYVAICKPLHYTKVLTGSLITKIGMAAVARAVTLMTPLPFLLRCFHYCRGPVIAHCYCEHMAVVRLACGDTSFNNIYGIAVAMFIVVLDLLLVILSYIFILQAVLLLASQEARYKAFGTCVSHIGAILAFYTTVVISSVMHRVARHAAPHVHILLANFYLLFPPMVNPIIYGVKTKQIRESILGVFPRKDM
OR52M1 (Homo sapiens), sequence (Q8NGK5 whole entry): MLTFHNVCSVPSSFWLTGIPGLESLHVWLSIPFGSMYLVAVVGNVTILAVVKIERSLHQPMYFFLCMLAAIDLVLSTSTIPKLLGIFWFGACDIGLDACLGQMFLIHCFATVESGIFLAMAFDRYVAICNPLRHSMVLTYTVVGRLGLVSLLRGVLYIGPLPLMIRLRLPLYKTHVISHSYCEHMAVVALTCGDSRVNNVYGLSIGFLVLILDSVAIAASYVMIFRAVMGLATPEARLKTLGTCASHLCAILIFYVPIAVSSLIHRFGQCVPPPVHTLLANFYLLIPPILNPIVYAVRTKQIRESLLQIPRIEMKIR
OR52W1 (Homo sapiens), sequence (Q6IF63 whole entry): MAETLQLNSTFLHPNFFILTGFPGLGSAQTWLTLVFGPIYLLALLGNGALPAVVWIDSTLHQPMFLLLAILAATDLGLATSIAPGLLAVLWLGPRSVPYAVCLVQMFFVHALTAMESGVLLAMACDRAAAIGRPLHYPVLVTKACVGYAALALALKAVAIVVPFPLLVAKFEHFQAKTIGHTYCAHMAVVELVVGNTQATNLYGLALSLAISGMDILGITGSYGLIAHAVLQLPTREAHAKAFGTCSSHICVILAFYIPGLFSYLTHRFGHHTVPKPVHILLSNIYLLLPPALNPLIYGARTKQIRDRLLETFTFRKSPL
OR52K1 (Homo sapiens), sequence (Q8NGK4 whole entry): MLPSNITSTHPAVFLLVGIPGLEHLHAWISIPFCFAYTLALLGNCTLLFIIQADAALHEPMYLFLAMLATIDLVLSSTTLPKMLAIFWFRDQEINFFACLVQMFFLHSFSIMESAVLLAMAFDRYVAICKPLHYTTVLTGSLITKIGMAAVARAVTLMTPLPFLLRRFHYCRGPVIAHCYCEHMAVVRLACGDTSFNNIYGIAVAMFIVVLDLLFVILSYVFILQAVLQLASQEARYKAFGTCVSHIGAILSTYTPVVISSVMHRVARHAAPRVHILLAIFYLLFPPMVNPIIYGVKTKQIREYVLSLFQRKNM
OR52E6 (Homo sapiens), sequence (Q96RD3 whole entry): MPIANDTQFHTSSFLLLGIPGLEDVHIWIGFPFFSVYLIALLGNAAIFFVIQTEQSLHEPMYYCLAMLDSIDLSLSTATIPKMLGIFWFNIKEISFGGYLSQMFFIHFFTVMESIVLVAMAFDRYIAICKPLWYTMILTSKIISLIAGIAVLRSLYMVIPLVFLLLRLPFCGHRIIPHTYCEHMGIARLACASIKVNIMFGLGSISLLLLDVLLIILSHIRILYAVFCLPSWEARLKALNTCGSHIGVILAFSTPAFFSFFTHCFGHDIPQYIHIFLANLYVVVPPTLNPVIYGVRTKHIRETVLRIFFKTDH
OR52E2 (Homo sapiens), sequence (Q8NGJ4 whole entry): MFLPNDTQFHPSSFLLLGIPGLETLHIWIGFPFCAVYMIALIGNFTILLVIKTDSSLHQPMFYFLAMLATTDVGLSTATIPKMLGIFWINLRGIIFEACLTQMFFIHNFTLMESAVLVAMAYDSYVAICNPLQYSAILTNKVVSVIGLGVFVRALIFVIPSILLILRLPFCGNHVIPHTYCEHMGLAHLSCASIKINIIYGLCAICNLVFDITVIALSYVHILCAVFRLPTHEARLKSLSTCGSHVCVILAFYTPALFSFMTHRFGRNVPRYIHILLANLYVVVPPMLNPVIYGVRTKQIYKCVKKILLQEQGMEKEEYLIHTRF
OR52I2 (Homo sapiens), sequence (Q8NH67 whole entry): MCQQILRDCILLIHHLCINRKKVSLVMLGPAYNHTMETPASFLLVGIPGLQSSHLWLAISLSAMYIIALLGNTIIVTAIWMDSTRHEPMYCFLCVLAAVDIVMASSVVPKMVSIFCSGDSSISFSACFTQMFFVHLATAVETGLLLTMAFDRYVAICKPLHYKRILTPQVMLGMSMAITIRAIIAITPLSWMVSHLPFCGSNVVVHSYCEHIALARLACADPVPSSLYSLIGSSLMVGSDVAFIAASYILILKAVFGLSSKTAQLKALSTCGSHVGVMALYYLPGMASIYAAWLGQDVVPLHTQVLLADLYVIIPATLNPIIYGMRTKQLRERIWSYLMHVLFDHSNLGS
OR52N5 (Homo sapiens), sequence (Q8NH56 whole entry): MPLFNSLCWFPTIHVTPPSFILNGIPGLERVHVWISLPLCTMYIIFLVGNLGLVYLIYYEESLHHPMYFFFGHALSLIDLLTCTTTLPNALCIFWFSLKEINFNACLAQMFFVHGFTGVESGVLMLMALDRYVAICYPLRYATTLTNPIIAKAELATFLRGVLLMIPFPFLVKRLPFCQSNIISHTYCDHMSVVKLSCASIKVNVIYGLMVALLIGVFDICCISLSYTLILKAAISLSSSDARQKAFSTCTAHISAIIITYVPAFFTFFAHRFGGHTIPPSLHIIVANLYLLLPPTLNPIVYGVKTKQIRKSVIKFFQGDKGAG
OR52N1 (Homo sapiens), sequence (Q8NH53 whole entry): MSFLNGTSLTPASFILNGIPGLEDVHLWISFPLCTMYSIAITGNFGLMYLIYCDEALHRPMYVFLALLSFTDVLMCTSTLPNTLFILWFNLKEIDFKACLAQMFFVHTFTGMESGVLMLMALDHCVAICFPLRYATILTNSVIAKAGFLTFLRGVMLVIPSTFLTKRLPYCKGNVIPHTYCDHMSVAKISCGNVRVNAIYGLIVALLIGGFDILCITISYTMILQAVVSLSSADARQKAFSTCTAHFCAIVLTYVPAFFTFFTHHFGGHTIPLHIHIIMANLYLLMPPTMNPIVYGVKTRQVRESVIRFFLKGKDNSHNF
OR52N2 (Homo sapiens), sequence (Q8NGI0 whole entry): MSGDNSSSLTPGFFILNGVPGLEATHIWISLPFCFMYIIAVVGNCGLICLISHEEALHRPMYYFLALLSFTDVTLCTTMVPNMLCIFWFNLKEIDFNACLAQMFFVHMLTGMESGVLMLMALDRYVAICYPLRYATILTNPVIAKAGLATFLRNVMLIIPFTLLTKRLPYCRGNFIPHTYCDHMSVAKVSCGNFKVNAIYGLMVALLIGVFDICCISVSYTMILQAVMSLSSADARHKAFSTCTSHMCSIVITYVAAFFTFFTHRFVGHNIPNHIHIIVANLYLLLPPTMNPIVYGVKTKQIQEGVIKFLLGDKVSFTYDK

Cc1c([N+](=O)[O-])c(C)c([N+](=O)[O-])c(C(C)(C)C)c1[N+](=O)[O-]
inactive: OR52E1 (Homo sapiens) | OR52E2 (Homo sapiens) | OR52E4 (Homo sapiens) | OR52E5 (Homo sapiens) | OR52E6 (Homo sapiens) | OR52I1 (Homo sapiens) | OR52I2 (Homo sapiens) | OR52J3 (Homo sapiens) | OR52K1 (Homo sapiens) | OR52K2 (Homo sapiens) | OR52L1 (Homo sapiens) [1] | OR52M1 (Homo sapiens) | OR52N1 (Homo sapiens) | OR52N2 (Homo sapiens) | OR52N4 (Homo sapiens) | OR52N5 (Homo sapiens) | OR52R1 (Homo sapiens) | OR52W1 (Homo sapiens)

C=CCOC(=O)Cc1ccccc1
inactive: OR52E1 (Homo sapiens) | OR52E2 (Homo sapiens) | OR52E4 (Homo sapiens) | OR52E6 (Homo sapiens) | OR52I1 (Homo sapiens) | OR52I2 (Homo sapiens) | OR52J3 (Homo sapiens) | OR52K1 (Homo sapiens) | OR52K2 (Homo sapiens) | OR52L1 (Homo sapiens) [2] | OR52M1 (Homo sapiens) | OR52N1 (Homo sapiens) | OR52N2 (Homo sapiens) | OR52N4 (Homo sapiens) | OR52N5 (Homo sapiens) | OR52R1 (Homo sapiens) | OR52W1 (Homo sapiens)
